According to ChEMBL document CHEMBL4840310, “Discovery of novel 2,3,5-trisubstituted pyridine analogs as potent inhibitors of IL-1β via modulation of the p38 MAPK signaling pathway” (Eur J Med Chem, 2021):
Active and inactive are the calls of the source. The rule behind the calls is not given here.

Tests used:
[1] = Inhibition of LPS stimulated IL-1beta in human mococyte-derived macrophages cells preincubated for 2 hrs followed by LPS stimulation and measured after 6 hrs by ELISA; format: functional; conditions: Macrophage
Method in brief: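 Human monocyte-derived macrophages stimulated with LPS; IL-1β secretion measured over 10 concentrations per compound, N = 2, to compute individual IC50 values; dexamethasone run in parallel as reference. Z-score reported.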

Macrophage [2] = test: Inhibition of LPS stimulated IL-2 in human mococyte-derived macrophages cells at 1 uM preincubated for 2 hrs followed by LPS stimulation and measured after 6 hrs by ELISA; format: functional; conditions: time 8.0 hrs
[3] = Tmax in Wistar rat at 65 mg/kg, po administered as single dose; format: ADME, organism-based; conditions: in vivo
Method in brief: (§1)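 Female Wistar rats, 8 weeks old, given a single oral 65 mg/kg dose in PEG400/Kolliphor HS 15 (70/30 v/v); plasma drug levels sampled over time (N = 9). Tmax taken from the curve; two-compartment fit with first-order terminal elimination gave distribution and elimination half-lives.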

[4] = Half life in Wistar rat 65 mg/kg, po administered as single dose; format: ADME, organism-based; conditions: in vivo; method in brief: as §1
[5] = target: T1, Mitogen-activated protein kinase 14 (Homo sapiens, UniProt Q16539); test: Binding affinity to p38 alpha MAPK (unknown origin) assessed as dissociation rate constant by surface plasmon resonance imaging
T1 sequence (Q16539 whole entry): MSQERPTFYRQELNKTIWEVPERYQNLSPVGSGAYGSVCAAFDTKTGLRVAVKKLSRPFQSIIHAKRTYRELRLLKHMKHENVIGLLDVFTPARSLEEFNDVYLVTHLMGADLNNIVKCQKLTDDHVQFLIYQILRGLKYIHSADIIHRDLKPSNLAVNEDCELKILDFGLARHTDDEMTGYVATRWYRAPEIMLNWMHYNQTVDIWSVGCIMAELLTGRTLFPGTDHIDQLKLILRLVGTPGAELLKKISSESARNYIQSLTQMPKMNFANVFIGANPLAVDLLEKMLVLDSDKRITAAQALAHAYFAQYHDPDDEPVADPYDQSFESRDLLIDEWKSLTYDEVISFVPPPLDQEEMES

Mus musculus [6] = test: Anti-inflammatory activity in po dosed Balb/c mouse assessed as inhibition of stimulated IL-1beta secretion in brain after 4 hrs by ELISA; format: functional, organism-based; conditions: dose 10-20 mg/kg
Macrophage [7] = test: Inhibition of LPS stimulated IL-6 in human mococyte-derived macrophages cells at 1 uM preincubated for 2 hrs followed by LPS stimulation and measured after 6 hrs by ELISA; format: functional; conditions: time 8.0 hrs
Macrophage [8] = test: Inhibition of LPS stimulated IL-4 in human mococyte-derived macrophages cells at 1 uM preincubated for 2 hrs followed by LPS stimulation and measured after 6 hrs by ELISA; format: functional; conditions: time 8.0 hrs
Mus musculus [9] = test: Anti-inflammatory activity in Balb/c mouse assessed as inhibition of stimulated IL-1beta secretion in plasma at 10 mg/kg, po after 4 hrs by ELISA; format: functional, organism-based
Method in brief: (§2)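 Male BALB/c mice dosed orally with 10 or 20 mg/kg compound (DMSO stock, then 5% TPGS in PBS), vehicle controls. LPS O111:B4 0.33 mg/kg i.p. in saline given 2 h after treatment. Blood drawn retro-orbitally into heparin tubes 4 h post-LPS; plasma IL-1β by ELISA read at 450 nm.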

Mus musculus [10] = test: Anti-inflammatory activity in Balb/c mouse assessed as inhibition of stimulated IL-1beta secretion in plasma at 20 mg/kg, po after 4 hrs by ELISA; format: functional, organism-based; method in brief: as §2
Macrophage [11] = test: Inhibition of LPS stimulated IL-8 in human mococyte-derived macrophages cells at 1 uM preincubated for 2 hrs followed by LPS stimulation and measured after 6 hrs by ELISA; format: functional; conditions: time 8.0 hrs
Macrophage [12] = test: Inhibition of LPS stimulated GM-CSF in human mococyte-derived macrophages cells at 1 uM preincubated for 2 hrs followed by LPS stimulation and measured after 6 hrs by ELISA; format: functional; conditions: time 8.0 hrs
Mus musculus [13] = test: Anti-inflammatory activity in po dosed Balb/c mouse assessed as inhibition of stimulated IL-1beta secretion in lung after 4 hrs by ELISA; format: functional, organism-based; conditions: dose 10-20 mg/kg
[14] = target: T1, Mitogen-activated protein kinase 14; test: Binding affinity to p38 alpha MAPK (unknown origin) assessed as association constant by surface plasmon resonance imaging
Mus musculus [15] = test: Anti-inflammatory activity in po dosed Balb/c mouse assessed as inhibition of stimulated IL-1beta secretion in liver after 4 hrs by ELISA; format: functional, organism-based; conditions: dose 10-20 mg/kg
[16] = Elimination half life in Wistar rat 65 mg/kg, po administered as single dose; format: ADME, organism-based; conditions: in vivo, read-out: beta t1/2 (converted); method in brief: as §1

| SMILES | IC50 [1] | also measured |
| --- | --- | --- |
| CCC(=O)c1ccc(-c2cc(S(=O)(=O)N(C)C)cnc2N2CCC(Oc3ccc(Cl)cc3)CC2)cc1 | > 10000 nM | – |
| CN(C)S(=O)(=O)c1cnc(N2CCC(Oc3ccc(Cl)cc3)CC2)c(Nc2ccc3c(c2)OCO3)c1 | 121 nM | – |
| CN(C)S(=O)(=O)c1cnc(N2CCC(Oc3ccc(Cl)cc3)CC2)c(Nc2ccc3c(c2)CCO3)c1 | 29 nM | – |
| CCC(=O)c1ccc(Nc2cc(S(=O)(=O)N(C)C)cnc2N2CCC(Oc3ccc(Cl)cc3)CC2)cc1 | > 10000 nM | – |
| CN(C)S(=O)(=O)c1cnc(N2CCC(Oc3ccc(Cl)cc3)CC2)c(-c2ccc3c(c2)CCO3)c1 | 27 nM | – |
| CCOc1ccc(Oc2cc(S(=O)(=O)N(C)C)cnc2N2CCN(Cc3ccc(Cl)cc3)CC2)cc1 | > 10000 nM | – |
| CCOc1ccc(Oc2cc(S(=O)(=O)N(C)C)cnc2N2CCN(Cc3ccc(Cl)nc3)CC2)cc1 | > 10000 nM | – |
| CN(C)S(=O)(=O)c1cnc(N2CCC(Oc3ccc(Cl)cc3)CC2)c(Nc2ccc3oc(CO)cc3c2)c1 | 12.8 nM | – |

The next lines start with results.

| IC50 [1] | SMILES | also measured |
| --- | --- | --- |
| > 10000 nM | CN(C)S(=O)(=O)c1cnc(N2CCC(Oc3ccc(Cl)cc3)CC2)c(Oc2ccc(OCCO)cc2)c1 | – |
| 28 nM | CCOc1ccc(Oc2cc(S(=O)(=O)N(C)C)cnc2N2CCC(Oc3ccc(Cl)cc3)CC2)cc1 | inhibition (Macrophage [2]): Active; Tmax [3]: 1 h; half-life [4]: 2.1 h; koff [5]: 2.48 10^-4/s; Activity (Mus musculus [6]): Dose-Dependent Effect; inhibition (Macrophage [7]): Active; inhibition (Macrophage [8]): Active; Activity (Mus musculus [9]): Active; Activity (Mus musculus [10]): Active; inhibition (Macrophage [11]): Active; inhibition (Macrophage [12]): Active; Activity (Mus musculus [13]): Dose-Dependent Effect; Ka [14]: 2.08 10^4/M/s; Activity (Mus musculus [15]): Dose-Dependent Effect; half-life [16]: 9 h |
| 1100 nM | CCOc1ccc(Oc2cc(S(=O)(=O)N(C)C)cnc2N2CCC(Oc3ccc(Cl)nn3)CC2)cc1 | – |
| > 10000 nM | CCOc1ccc(Nc2cc(S(=O)(=O)N(C)C)cnc2N2CCC(Oc3ccc(Cl)cc3)CC2)cc1 | – |
| 337 nM | CCOc1ccc(Oc2cc(S(=O)(=O)N(C)C)cnc2N2CCC(Oc3ccc(C(N)=O)nc3)CC2)cc1 | – |
| 4000 nM | CCOc1ccc(Oc2cc(S(=O)(=O)N(C)C)cnc2N2CCC(Oc3ccc(Cl)nc3)CC2)cc1 | – |
| > 10000 nM | CCCOc1ccc(Nc2cc(S(=O)(=O)N(C)C)cnc2N2CCC(Oc3ccc(Cl)cc3)CC2)cc1 | – |
| 28 nM | CN(C)S(=O)(=O)c1cnc(N2CCC(Oc3ccc(Cl)cc3)CC2)c(Oc2ccc3c(c2)CCO3)c1 | – |
